High-throughput results deposited in PubChem BioAssay by several laboratories.
HNF4A DNA FP: change in binding of human HNF4A to DNA, primary screen, biochemical, fluorescence polarization, FITC-DNA; activity change, % at 10 µM; 1 h; 360,000 compounds, 0.3% hits; Hepatocyte nuclear factor 4-alpha (Homo sapiens), P41235; in the data active = activity change above about 30%, passing the limit was not always enough
Granule exo inh: LAMP-1 surface exposure blockers, TALL-104 cells – cell-based, flow cytometry, MLPCN library, primary screen | inhibition, % at 10 µM | 360,000 compounds, 0.66% hits | TALL-104 LAMP-1 surface exposure; cells stimulated with thapsigargin and PMA;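 active = inhibition above about 55%, limit read from the data; inconclusive = no clear call, values can overlap the other calls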
Myeloid diff MLP: induction of myeloid progenitor differentiation, primary screen, cell-based, flow cytometry, MLPCN library; ER-HoxA9 myeloid progenitors, lysozyme-GFP differentiation; calls only at 10 µM; 360,000 compounds, 1% hits;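 active = normalized GFP-positive differentiation at or above the plate's own cutoff, the solvent-only control mean plus 3 SD; inconclusive = no clear call, values can overlap the other calls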;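 also: cells exposed to compound for four days before flow analysis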
Pemphigus Ab inh: inhibitors of pemphigus antibody binding to DSG3, primary screen, biochemical, bead-based, flow cytometry, scFv-GFP. Desmoglein-3 (Homo sapiens), P32926. DSG3-coupled beads, scFv-anti-DSG3-GFP binding; hits give low values. binding (percent of control), % at 10 µM. 310,000 compounds, 0.48% hits. AID 588358, 2011;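 active = binding more than 3 SD below its plate's average and above zero; inconclusive = below that plate limit but binding exactly zero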;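 also: hits lower antibody fragment binding to DSG3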
Target sequence (P32926 whole entry, looked up, the tested form may be a part): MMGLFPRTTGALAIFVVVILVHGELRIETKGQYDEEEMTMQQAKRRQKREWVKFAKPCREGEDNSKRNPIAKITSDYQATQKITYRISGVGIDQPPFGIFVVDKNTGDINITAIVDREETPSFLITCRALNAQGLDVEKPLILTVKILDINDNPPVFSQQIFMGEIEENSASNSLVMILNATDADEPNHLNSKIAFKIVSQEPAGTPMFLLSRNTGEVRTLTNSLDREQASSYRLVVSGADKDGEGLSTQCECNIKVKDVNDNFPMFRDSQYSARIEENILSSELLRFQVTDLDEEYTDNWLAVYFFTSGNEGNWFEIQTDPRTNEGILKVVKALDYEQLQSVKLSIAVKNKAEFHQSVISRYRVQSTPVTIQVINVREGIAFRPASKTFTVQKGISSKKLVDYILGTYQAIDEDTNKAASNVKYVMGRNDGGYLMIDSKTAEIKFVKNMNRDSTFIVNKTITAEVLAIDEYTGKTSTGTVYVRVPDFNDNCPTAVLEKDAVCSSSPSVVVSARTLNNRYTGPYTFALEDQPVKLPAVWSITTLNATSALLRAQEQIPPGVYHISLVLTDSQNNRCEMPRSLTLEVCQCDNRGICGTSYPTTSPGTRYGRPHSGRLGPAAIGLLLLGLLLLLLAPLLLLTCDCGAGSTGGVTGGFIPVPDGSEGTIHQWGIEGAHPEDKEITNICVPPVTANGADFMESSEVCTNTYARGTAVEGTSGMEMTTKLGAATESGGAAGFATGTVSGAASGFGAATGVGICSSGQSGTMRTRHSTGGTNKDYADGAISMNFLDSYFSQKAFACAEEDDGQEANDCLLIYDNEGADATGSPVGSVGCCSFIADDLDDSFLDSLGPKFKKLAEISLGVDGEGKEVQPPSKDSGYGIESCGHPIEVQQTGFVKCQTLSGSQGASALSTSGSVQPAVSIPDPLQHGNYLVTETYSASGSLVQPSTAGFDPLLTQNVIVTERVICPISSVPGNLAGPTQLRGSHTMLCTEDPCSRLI
SENP1 inh: human SENP1 catalytic domain inhibitors, primary screen, biochemical, FRET, uHTS; Sentrin-specific protease 1 (Homo sapiens), Q9P0U3; recombinant SENP1 catalytic domain, CyPet-SUMO1-YPet FRET cleavage; inhibition, % at 10 µM; 360,000 compounds, 0.21% hits; AID 624204, 2012;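 active = inhibition at least 30% at 10 µM, raw YFP signal under a set limit, fluorescence ratio 0.5 to 1.5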;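 also: 0% = enzyme with DMSO and 100% = no enzyme wells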
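material = recombinant human SENP1 catalytic domain, His6-tagged | quantity = 20 pM enzyme | reagent = 25 nM SUMO1 FRET substrate | compound dosing = 10 µM single point, 0.5% DMSO | timing = 50 min enzyme reaction, room temperature, light-protected | detection = FRET, CFP and YFP emission | control set = no-enzyme low, enzyme-DMSO high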
H9c2 protect: cardioprotection against H2O2-induced cell death, primary screen, uHTS, H9c2 cells, ATPLite luminescence; AID 588492, 2011; H9c2 cardiomyocytes, H2O2 injury protection, 2 h; 360,000 compounds, 0.63% hits; protection from H2O2 cell death, % at 20 µM;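 active = compounds giving at least 50% protection of heart cells from peroxide-induced death in the single-dose screen, raw or plate-pattern-corrected value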;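 also: 0% = DMSO wells with peroxide and 100% = DMSO wells without peroxide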
Exocytosis CP01: inhibitors of lytic granule exocytosis, confirmation, TALL-104 cells, flow cytometry, Cherry Pick01; shares compounds with Granule exo inh; LAMP-1 externalization; stimulated with PMA plus thapsigargin; inhibition, % at 10 µM; 1,500 compounds, 11% hits; AID 651954, 2012; in the data active = inhibition above about 60%;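 also: 0% = stimulated vehicle wells and 100% = unstimulated wells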
Starred values were filed as active, the others as inactive; i = inactive; ? = inconclusive; . = no result shown; + = active, no number. An excerpt weighted towards active compounds, which were near 3% of everything screened.

SMILES	HNF4A DNA FP	Granule exo inh	Myeloid diff MLP	Pemphigus Ab inh	SENP1 inh	H9c2 protect	Exocytosis CP01
Cc1ccc(S(=O)(=O)CCC(=O)N(CCCN2CCOCC2)c2nc3ccccc3s2)cc1	5	65*	i	96	0	-12	-8
Cc1ccc(-c2cc(C(=O)Nc3cccnc3)c3ccccc3n2)o1	-4	82*	i	81*	28	-14	-12
CC(NS(=O)(=O)c1ccccc1)C(=O)Nc1ccc2c(c1)OCCO2 (centres undefined)	2	-2	i	104	-1	-1	.
COc1ccccc1N1C(=O)CC(Sc2n[nH]c(-c3cccc(C)c3)n2)C1=O (centres undefined)	4	59*	i	106	1	-20	52
CCOC(=O)C1(CCOc2ccccc2)CCN(Cc2ccccc2O)CC1	-1	56*	i	134	0	0	-13
CCCCCCNCC(=O)N1CCC(Cc2ccccc2)CC1	0	70*	?	105	0	0	-13
Cc1ccc(Nc2nc(N)nc(CCl)n2)cc1	0	51	i	94	-2	-5	.
O=[N+]([O-])c1cc([N+](=O)[O-])c(Oc2c(F)ccc(F)c2F)cc1NN1CCCCC1	2	4	i	103	1	-6	.
CCOC(=O)c1cc(-c2csc(Nc3c(C)cc(C)cc3C)n2)on1	1	91*	i	.	1	-14	86*
COc1ccc(N(CC(=O)NC(C)c2ccccc2)S(=O)(=O)c2ccc(C)cc2)cc1 (centres undefined)	6	87*	i	103	0	-4	-4
COc1cc(C)ccc1OCc1cc(C(=O)N(Cc2c(C)nn(C)c2C)C2CC2)no1	9	0	i	.	-1	-6	.
c1ccc(CNCCC(Cc2ccccc2)c2ccco2)cc1 (centres undefined)	1	72*	i	112	-1	-7	-10
COc1ccc(NS(=O)(=O)c2cccc(C(=O)NC3CCC(O)CC3)c2)cc1 (centres undefined)	2	0	i	113	2	6	.
COc1ccc(NC2CCCN(C(=O)CCC(=O)c3ccc(F)cc3)C2)cc1 (centres undefined)	2	-11	i	98	-1	5	.
CCCCN(CCCC)c1nc(-c2ccncc2)nc2ccccc12	0	93*	i	114	4	3	68*
O=C(CCS(=O)(=O)c1ccccc1)N1CCCc2ccccc21	0	74*	i	106	2	-2	9
O=C(Nc1ccc(-c2nc3cccnc3s2)cc1)c1ccco1	2	0	i	97	-44	6	.
COc1ccc(Cl)cc1-c1cc(C(=O)NCc2ccc(C(F)(F)F)cc2)[nH]n1	-2	86*	i	.	0	-13	32
O=C(Cc1ccc(Cl)cc1)Nc1ccc(CN2CCCCC2)cc1	5	56*	i	112	1	15	-4
O=C(CSc1nnc(-c2cccc(Br)c2)o1)N1CCOCC1	4	5	i	103	2	0	.
COc1ccc(NC(=O)COc2ccccc2)cc1Cl	-2	-4	.	119	2	3	.
O=C1N=C(N2CCOCC2)S/C1=C/c1ccc(-c2ccccc2Cl)o1	-41	2	i	.	-24	-6	.
CCCN(CCC)S(=O)(=O)c1cccc(-c2csc(C)n2)c1	3	59*	i	93	1	-8	-5
COc1ccc(NC(=O)COc2ccccc2C(=O)NCC(c2ccccc2)N(C)C)cc1Cl (centres undefined)	7	66*	i	119	0	12	-12
C[n+]1cc(C(=O)N2CCCCC2)ccc1/C=C/c1c[nH]c2ccccc12	147	6	i	310	-7	3	.
SMILES	HNF4A DNA FP	Granule exo inh	Myeloid diff MLP	Pemphigus Ab inh	SENP1 inh	H9c2 protect	Exocytosis CP01
Cc1ccc(-c2nn(C)c(=O)c3ccccc23)cc1CNC(=O)NC1CCCCC1	3	0	i	.	1	12	.
COc1ccc(F)cc1-c1cc(NC(C)=O)c2ncc(-c3cccc(C(F)(F)F)c3)n2c1	0	58*	i	.	-8	-2	43
Fc1cccc(NC(=S)N2CCc3ccccc32)c1	-1	64*	i	92	4	-3	-4
Cc1noc(C)c1COc1ccc(C(=O)OCC(=O)NCCN2C(=O)CSC2=O)cc1	2	2	i	100	3	5	.
CCOC(=O)c1c(-c2ccc(C)o2)csc1NC(=O)COC(=O)c1cccs1	4	97*	i	85	0	26	-4
CCCCN(C(=O)C1CCCC1)c1c(N)n(CC(C)C)c(=O)[nH]c1=O	2	-2	i	.	-14	6	.
Cc1cc(OCC(=O)NCCCn2ccnc2)c2c(C)c(C)c(=O)oc2c1	-2	-3	i	.	2	-3	.
COc1cc(CN2CCC(C(=O)NCCC(C)C)CC2)ccc1OCc1ccccc1	2	63*	i	118	1	-1	-12
Fc1cccc(CCN2CCNC[C@@H]2CC2CCCCC2)c1	4	62*	i	102	-1	4	-11
O=C(Cc1cccs1)Nc1cccc(-c2nc3cc4ccccc4cc3[nH]2)c1	-1	66*	i	105	-3	-1	21
O=S1(=O)CC(N2CCN(Cc3ccccc3F)CC2)CN1Cc1cn(Cc2cccc(Cl)c2)nn1 (centres undefined)	1	3	i	.	0	.	.
Cc1ccc(C(=O)N/C(=C\c2ccc(-c3ccccc3[N+](=O)[O-])o2)C(=O)NCCCN(C)C)cc1	-5	77*	i	94	-45	-13	-3
COCCn1c(SCCOc2ccccc2)nc2ccccc2c1=O	3	67*	i	.	3	-7	14
Cc1ccc(/C=N/n2c(C)nc3ccccc3c2=O)o1	1	2	i	100	-1	8	.
CCn1c(/C=C/Nc2ccccc2)[n+](CC)c2ccc(Cl)cc21	2	-1	i	108	0	-19	.
Clc1ccc(/C=C\c2nccc3c2[nH]c2ccccc23)cc1	11	88*	i	97	-26	-11	4
COc1ccc(C(=O)NC2CC(C)(C)NC(C)(C)C2)cc1S(=O)(=O)N1CCOCC1	1	-2	i	107	1	6	.
